Bioassay records deposited in PubChem by several laboratories.
HMGR II inh – inhibitors of E. faecalis class II HMGR, primary screen, biochemical, Enterococcus faecalis. HMG-CoA reductase (Enterococcus faecalis, mvaE). purified E. faecalis HMGR, NADPH absorbance 340 nm kinetic. inhibition, % at 10 µM. 190,000 compounds, 0.41% hits;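 active = inhibition above a set limit, the median over all tested compounds plus 3 SD, cut at about 9.5% in these data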;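 note: enzyme runs in reverse so mevalonate oxidation gives rising NADPH absorbance; 0% = complete reaction with DMSO and 100% = background rate lacking mevalonate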
Rad51 HR inh – human RAD51 strand exchange inhibitors, primary screen, biochemical, fluorescence; 200,000 compounds, 0.085% hits; DNA repair protein RAD51 homolog 1 (Homo sapiens), Q06609; inhibition, % at 10 µM; hRad51 DNA strand exchange, fluorescence dequenching;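 active = inhibition above 40% at the single screening dose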;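 note: 0% = DMSO control wells and 100% = blanks with heterologous ssDNA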
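Test system – preformed human Rad51 ssDNA filaments · Reagent – Donor/quencher-labelled 47-bp dsDNA substrate · Incubation – 37 °C 15-min filament assembly, 30-min compound preincubation, 15-min exchange · Signal – FRET fluorescence dequenching, excitation 485 nm, emission 520 nm · Read-out – percent inhibition from fluorescence, normalised to plate control and blank means · Benchmarks – plate control and blank wells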
S1P4 antagonist – S1P4 receptor antagonists, primary screen, cell-based. S1P4-expressing cells, antagonist mode, reporter read-out. inhibition, % at 4.98 µM. 220,000 compounds, 0.26% hits. AID 1510, 2009; in the data active = inhibition above about 29%;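 note: 0% = wells stimulated with agonist and 100% = vehicle wells without agonist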
Target sequence (O95977 whole entry, looked up): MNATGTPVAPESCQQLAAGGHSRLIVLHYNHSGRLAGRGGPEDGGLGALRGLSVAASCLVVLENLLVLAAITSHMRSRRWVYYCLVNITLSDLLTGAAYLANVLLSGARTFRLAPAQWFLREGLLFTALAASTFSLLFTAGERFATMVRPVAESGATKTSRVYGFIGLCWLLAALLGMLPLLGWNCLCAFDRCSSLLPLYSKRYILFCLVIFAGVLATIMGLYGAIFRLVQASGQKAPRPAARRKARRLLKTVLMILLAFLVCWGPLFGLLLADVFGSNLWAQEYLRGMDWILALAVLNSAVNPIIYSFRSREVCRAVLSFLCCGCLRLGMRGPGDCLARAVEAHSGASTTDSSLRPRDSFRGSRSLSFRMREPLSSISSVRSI
S1P4 agonist – S1P4 receptor agonists, primary screen, cell-based. Sphingosine 1-phosphate receptor 4 (Homo sapiens), O95977. S1P4-expressing cell line, agonist reporter assay. activation, % at 4.98 µM. 220,000 compounds, 0.35% hits. AID 1509, 2009; in the data active = activation above about 11%;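 note: 0% = DMSO vehicle and 100% = reference agonist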
Calb biofilm kill – clotrimazole potentiators killing C. albicans biofilm, primary screen, 4-compound mixtures. 120,000 compounds, 0.02% hits. AID 1242, 2008. inhibition, % at 7.6 µM. C. albicans biofilm persisters + clotrimazole, fluorescence viability; primary screen in compound mixtures of four per well;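 note: compounds exposed to preformed 24 h biofilms for 48 h; 0% = untreated biofilm control and 100% = clotrimazole plus chlorhexidine kill blank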
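Assay system: C. albicans biofilms / Medium: RPMI/MOPS medium, pH 7.0 / Schedule: biofilm formation 24 h, compound exposure 48 h, 37 °C / Measured by: Alamar Blue fluorescence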
S1P3 antagonist – S1P3 receptor antagonists, primary screen, cell-based | Sphingosine 1-phosphate receptor 3 (Homo sapiens), Q99500 | 170,000 compounds, 0.27% hits | CHO S1P3 NFAT-BLA reporter, FRET fluorescence, antagonist mode | inhibition, % at 4.98 µM | AID 485, 2006;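 active = inhibition above the plate cutoff, the mean inhibition of test wells on that plate plus 3 SD, cut at about 28% in these data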;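 note: cells challenged with S1P at its EC80 of 0.8 µM; blue over green emission ratio from cleaved BLA substrate after 4 h stimulation; 0% = S1P-stimulated wells and 100% = unstimulated DMSO-only wells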
Target sequence (Q99500 whole entry, looked up): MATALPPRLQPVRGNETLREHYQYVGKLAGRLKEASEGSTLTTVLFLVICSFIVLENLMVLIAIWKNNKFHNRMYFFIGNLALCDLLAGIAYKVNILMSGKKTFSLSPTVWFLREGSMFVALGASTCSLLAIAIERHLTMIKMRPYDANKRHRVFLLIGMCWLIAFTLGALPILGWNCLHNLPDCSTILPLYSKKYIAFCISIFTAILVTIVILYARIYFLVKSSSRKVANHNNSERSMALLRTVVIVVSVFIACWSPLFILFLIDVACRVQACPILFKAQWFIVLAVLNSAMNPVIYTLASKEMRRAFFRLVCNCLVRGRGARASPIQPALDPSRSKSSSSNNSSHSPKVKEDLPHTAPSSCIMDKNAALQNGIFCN
S1P4 agonist cf – S1P4 receptor agonists, retest, confirmation, cell-based, high throughput. shares compounds with S1P4 agonist. S1P4 agonist cell-based reporter assay. activation, % at 4.98 µM. 740 compounds, 7% hits; in the data active = activation above about 12%;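 note: 0% = vehicle and 100% = full reference agonist response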
S1P1 agonist – S1P1 receptor agonists, human, counter-screen for S1P4 agonist project, cell-based; shares compounds with S1P4 agonist; S1P1 agonist cell-based assay, activation; activation, % at 4.98 µM; 740 compounds, 4% hits; in the data active = activation above about 21%;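 note: 0% = vehicle wells and 100% = reference agonist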
An asterisk follows results filed as active; · = not tested or not shown. A selection: hits, their analogues and other compounds. The true share with any hit is near 1.2%.

SMILES	HMGR II inh	Rad51 HR inh	S1P4 antagonist	S1P4 agonist	Calb biofilm kill	S1P3 antagonist	S1P4 agonist cf	S1P1 agonist
COC(=O)c1ccccc1C(=O)N1CCOCCN(C(=O)c2ccccc2C(=O)OC)CCOCC1	-4.1	-11.6	-7.7	-0.3	8.4	-12.4	·	·
Cc1nnc(SCC(=O)N2CC(=O)Nc3ccccc32)n1C	-0.5	-1.2	1.0	-2.8	·	·	·	·
Cc1cc(N2CCN(Cc3cn(C)nc3-c3cccc(Cl)c3)CC2)cc(C)n1	6.0	1.1	-10.5	-0.1	25.5	2.8	·	·
O=S(=O)(CC(CN1CCCC1)N1CCCC1)c1ccc2ccccc2c1 (stereo not drawn)	0.3	1.8	-2.9	1.0	8.0	-6.3	·	·
O=[n+]1c2c(n([O-])c3cc(F)ccc31)CCCC2	-3.7	·	-7.8	21.4*	·	4.1	-1.6	-6.8
CC(=O)Nc1ccc(S(=O)(=O)n2nc(-c3ccc(C)cc3)nc2N)cc1	-3.2	-16.3	0.2	20.5*	·	5.5	-1.3	0.2
CCOc1cccc(/C(O)=C2/C(=O)C(=O)N(CCOC)C2c2ccco2)c1 (stereo not drawn)	-4.7	2.8	-3.8	2.0	·	·	·	·
CC(=O)c1cc2ccc(O)cc2oc1=O	·	-2.6	-59.1	104.2*	17.8	-36.7	44.7*	66.0*
O=C(Nc1ccc(F)cc1F)NC1CC1	6.2	7.1	0.9	-0.2	14.9	2.6	·	·
Cc1ccc(N=c2oc3cc(O)ccc3cc2C(N)=O)cc1	-0.6	-3.9	-54.6	34.7*	·	29.4	4.0	1.8
CCC1(C)COC2(OC1)C(=O)Nc1ccccc12 (stereo not drawn)	-2.5	-2.8	-6.4	-1.4	·	3.2	·	·
CC1CCN(C(c2ccc(N(C)C)cc2)c2nnnn2Cc2ccccc2)CC1 (stereo not drawn)	-0.2	·	-4.2	0.8	·	-8.7	·	·
CCCSc1nnc(NC(=O)Nc2ccc(F)cc2)s1	-0.6	5.2	-2.8	61.2*	·	·	-2.1	2.1
COc1ccc2[nH]c3c(=O)n4c(nc3c2c1)SCCC4	-2.4	·	3.7	35.7*	8.4	-23.3	-1.7	-3.6
Cc1cc([N+](=O)[O-])nn1CC(=O)Nc1ccccn1	-5.3	13.9	5.5	1.4	14.8	-5.7	·	·
Cc1ccc(S(=O)(=O)/N=C2/C=C(Sc3ncn[nH]3)C(=O)c3ccccc32)cc1	-3.3	·	-6.5	5.8	18.6	-15.4	·	·
COc1ccc(CC(=O)Nc2nnc(C(C)(C)C)s2)cc1OC	-4.1	-64.8	-15.9	31.8*	10.2	-8.5	-0.9	-10.9
CC(OC(=O)c1ccc2c(=O)n3c(nc2c1)CCCCC3)C(=O)Nc1ncc(Cl)cc1Cl (stereo not drawn)	-2.0	-4.0	-30.7	11.4*	14.4	3.0	-3.0	2.8
CCCCCC(=O)Nc1ccc(Cl)cn1	·	-3.2	-9.1	15.1*	·	10.3	-1.1	-3.7
CCCCC(CC(O)COCC(C)C)C(=O)NN (stereo not drawn)	-4.5	·	-19.4	41.7*	13.4	3.5	-1.9	4.0
Cc1nc2sccn2c(=O)c1CCN1CCC(=C(c2ccc(F)cc2)c2ccc(F)cc2)CC1	-2.1	-9.7	-1.1	0.0	15.9	-2.2	·	·
N#Cc1ccc(N2Cc3ccccc3C2=NC(=O)c2cccnc2Cl)cc1	-2.4	8.8	-11.1	2.3	19.0	-26.9	·	·
COc1ccccc1C(=O)NC(=S)Nc1ccc(N2CCOCC2)c(Cl)c1	-4.1	-20.3	-4.8	35.6*	13.6	-16.2	1.9	81.1*
Cc1ccc(NC(=O)c2oc3ccc(S(=O)(=O)N4CCC5(CC4)OCCO5)cc3c2C)cc1C	-3.7	·	3.0	48.6*	21.0	1.3	-1.8	-5.4
COc1ccccc1S(=O)(=O)Cc1ccc(C(=O)NCCN(C)C)o1	·	-3.3	-9.2	1.0	·	-32.6	·	·
SMILES	HMGR II inh	Rad51 HR inh	S1P4 antagonist	S1P4 agonist	Calb biofilm kill	S1P3 antagonist	S1P4 agonist cf	S1P1 agonist
O=C(N/N=C1\CCCc2ccccc21)c1ccc([N+](=O)[O-])cc1	-9.5	-1.4	-13.2	11.7*	8.1	·	-3.1	-0.2
COc1ccc(OC)c(NC=C2C(=O)OC(C)(C)OC2=O)c1	-5.4	-9.7	-7.7	-0.2	·	-14.3	·	·
CCN(CC)C(=O)Cn1cc(C(=O)C(=O)NCc2ccco2)c2ccccc21	-4.7	9.6	1.1	13.5*	13.6	-17.1	-0.9	3.5
CCOc1cc(N2CCOCC2)c(OCC)cc1NC(=O)c1ccc(C)cc1	-3.5	-18.4	-6.0	155.0*	12.3	-3.5	-2.0	-0.5
O=C(NC(Cc1ccccc1)C(=O)O)/C(=C\c1ccc(Cl)cc1)NC(=O)c1ccccc1 (stereo not drawn)	-3.4	0.8	-19.2	-0.3	-3.1	-22.6	·	·
O=C(O)CSc1nnc(-c2cccc(S(=O)(=O)N3CCOCC3)c2)n1-c1cccc(Cl)c1	·	-4.6	-1.9	15.0*	3.2	8.2	-0.3	0.7
Cc1ccc(CCN2CC(C(=O)NCc3cccnc3)CC2=O)cc1 (stereo not drawn)	·	5.7	-13.9	-0.9	·	-45.9	·	·
O=C(CSc1cccc[n+]1[O-])Nc1cc(S(=O)(=O)N2CCOCC2)ccc1Cl	-1.1	0.1	-27.5	1.4	18.2	-7.3	·	·
O=C(NCc1ccco1)c1cc2ccc(O)cc2oc1=O	-3.5	5.1	-127.2	111.7*	·	-36.2	50.8*	84.3*
O=C(CCCN1C(=O)/C(=C/c2ccccc2Cl)SC1=S)NNC(=O)c1ccccc1	-2.5	·	-3.7	18.3*	25.9	-4.5	-2.7	-0.9
N=C1C2=C3Sc4ccccc4N3CCCC2=NN1c1cccc(S(=O)(=O)O)c1	·	8.8	-10.2	0.0	6.8	0.6	·	·
O=C(NCCCN1CCOCC1)c1cc(C(=O)C2CCCCC2)c[nH]1	2.6	-1.4	-0.5	-0.3	13.7	-16.9	·	·
CC1CN(CC(O)COC(c2ccccc2)c2ccccc2)CC(C)O1 (stereo not drawn)	0.3	21.1	-8.9	57.3*	21.3	-15.3	-1.5	4.7
Cn1cccc1C(=O)C(=O)Nc1cccc(Cl)c1Cl	-3.3	0.5	1.4	20.4*	·	·	-1.4	0.9
Cc1nn(CC(=O)N2c3ccccc3NC(=O)C2(C)C)c(C)c1[N+](=O)[O-]	-7.8	22.9	-1.4	0.3	11.2	1.0	·	·
CC(C)(C)c1ccc(N/N=C(\C#N)S(=O)(=O)C(C)(C)C)cc1	-8.4	-2.9	-33.7	28.8*	12.1	-2.8	-2.5	-3.2
CCn1cc(C(=O)O)c(=O)c2cc(F)c(N3CCN(C(=S)NC(=O)c4ccccc4Cl)CC3)cc21	·	12.9	6.8	1.6	25.7	-6.8	·	·
CCOC(=O)c1sc(NC(=S)NC(=O)c2ccco2)nc1C	-7.0	2.9	-1.1	33.7*	12.6	-2.2	-2.7	-2.0
